Legend:
D(3) dopamine receptor [1] = molecular target: T1, D(3) dopamine receptor (Homo sapiens, UniProt P35462); assay: Displacement of [3H]-N-methylspiperone from human dopamine D3 receptor expressed in HEK293 cells after 30 mins by scintillation counting; type: cell-based
D(1A) dopamine receptor = D(1A) dopamine receptor (Homo sapiens, UniProt P21728); assay: Displacement of [3H]-SCH-23390 from human dopamine D1 receptor expressed in HEK293 cells after 30 mins by scintillation counting; type: cell-based
[2] = Displacement of [3H]-N-methylspiperone from dopamine D2 like receptor in pig striatal homogenates after 30 mins by scintillation counting; type: tissue-based, Sus scrofa
[3] = Displacement of [3H]-SCH-23390 from dopamine D1 like receptor in pig striatal homogenates after 30 mins by scintillation counting; type: tissue-based, Sus scrofa
Homo sapiens [4] = organism: Homo sapiens; assay: Selectivity ratio of Ki for human dopamine D3 receptor to Ki for human dopamine D2long receptor
In short: (§1)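 Membranes from HEK293 cells transiently expressing human receptors: D1 at ~2840 fmol/mg, D2Long at ~2500 fmol/mg, D3 at ~1980 fmol/mg. Buffer 50 mM Tris, 4 mM MgCl2, pH 7.4. […] 5 µM (+)-butaclamol for nonspecific binding. 30 min at 37 °C, filtration, scintillation.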

D(2) dopamine receptor = D(2) dopamine receptor (Homo sapiens, UniProt P14416); assay: Displacement of [3H]-N-methylspiperone from human dopamine D2long receptor expressed in HEK293 cells after 30 mins by scintillation counting; type: cell-based
Sus scrofa = organism: Sus scrofa; assay: Selectivity ratio of Ki for dopamine D2 like receptor in pig striatal homogenates to Ki for dopamine D1 like receptor in pig striatal homogenates; type: tissue-based
In short: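 Porcine striatal homogenate in 50 mM HEPES, 4 mM MgCl2, pH 7.4. […] D2-like sites labelled with 0.2–0.4 nM [3H]N-methylspiperone plus 50 nM ketanserin to block 5-HT2A. Nonspecific binding with 5 µM (+)-butaclamol. 30 min at 37 °C, filtration, scintillation counting. Ki by Cheng-Prusoff from IC50. At least three experiments.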

Homo sapiens [5] = organism: Homo sapiens; assay: Selectivity ratio of Ki for human dopamine D3 receptor to Ki for human dopamine D1 receptor; in short: as §1
D(3) dopamine receptor [6] = molecular target: T1, D(3) dopamine receptor; assay: Agonist activity at dopamine D3 receptor in human U2OS-D3 cells assessed as EA-tagged beta-arrestin translocation after 1.5 hrs by luminescence based beta-galactosidase assay relative to dopamine; type: functional, cell-based

T1 sequence (P35462 whole entry): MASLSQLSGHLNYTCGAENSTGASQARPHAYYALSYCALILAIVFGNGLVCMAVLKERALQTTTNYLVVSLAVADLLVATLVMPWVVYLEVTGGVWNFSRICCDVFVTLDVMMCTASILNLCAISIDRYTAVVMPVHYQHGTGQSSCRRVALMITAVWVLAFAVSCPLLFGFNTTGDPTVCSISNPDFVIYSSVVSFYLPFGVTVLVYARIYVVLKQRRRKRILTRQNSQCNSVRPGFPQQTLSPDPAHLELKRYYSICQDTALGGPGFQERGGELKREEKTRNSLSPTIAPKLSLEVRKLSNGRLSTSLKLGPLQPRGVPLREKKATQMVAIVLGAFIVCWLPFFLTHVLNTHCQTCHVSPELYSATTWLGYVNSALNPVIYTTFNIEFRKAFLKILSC
Chain of D(1A) dopamine receptor (P21728 whole entry): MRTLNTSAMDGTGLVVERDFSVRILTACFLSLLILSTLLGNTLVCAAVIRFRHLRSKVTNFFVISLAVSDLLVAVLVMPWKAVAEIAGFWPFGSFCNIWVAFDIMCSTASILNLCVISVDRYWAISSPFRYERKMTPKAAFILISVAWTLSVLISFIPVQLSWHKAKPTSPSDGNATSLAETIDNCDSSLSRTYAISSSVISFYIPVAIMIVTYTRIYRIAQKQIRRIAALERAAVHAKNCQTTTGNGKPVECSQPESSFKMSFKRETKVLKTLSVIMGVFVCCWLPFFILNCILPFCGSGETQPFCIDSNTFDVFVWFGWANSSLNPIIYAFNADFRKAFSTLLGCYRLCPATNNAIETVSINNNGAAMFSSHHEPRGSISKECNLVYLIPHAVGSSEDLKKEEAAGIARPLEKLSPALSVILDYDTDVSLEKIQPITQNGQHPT
Chain of D(2) dopamine receptor (P14416 whole entry): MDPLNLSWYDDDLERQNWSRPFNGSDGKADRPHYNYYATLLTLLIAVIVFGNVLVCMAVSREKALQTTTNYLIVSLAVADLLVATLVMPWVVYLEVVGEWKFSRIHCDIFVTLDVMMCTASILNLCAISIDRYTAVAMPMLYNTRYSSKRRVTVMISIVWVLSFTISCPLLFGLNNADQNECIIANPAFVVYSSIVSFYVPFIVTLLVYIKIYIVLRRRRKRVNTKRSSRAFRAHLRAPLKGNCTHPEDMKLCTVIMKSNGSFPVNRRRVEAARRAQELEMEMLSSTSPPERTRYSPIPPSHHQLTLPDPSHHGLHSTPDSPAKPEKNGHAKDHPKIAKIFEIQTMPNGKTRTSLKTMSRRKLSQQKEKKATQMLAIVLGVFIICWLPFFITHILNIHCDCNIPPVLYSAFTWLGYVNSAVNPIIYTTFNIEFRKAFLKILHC

**Q.** Which Ki (D(3) dopamine receptor [1]) does the source give for `Oc1ccc2c(c1O)C[C@@H](c1ccccc1)[C@@H]1CCNC[C@@H]21` here?
**A.** Its Ki is 210 nM.

**Q.** And the Ki (D(1A) dopamine receptor)?
**A.** The Ki was 47 nM.

**Q.** And the Ki [2]?
**A.** The Ki was 180 nM.

**Q.** And the Ki [3]?
**A.** The Ki was 8.2 nM.

**Q.** With `CN1CCc2cc(Cl)c(O)cc2[C@@H](c2ccccc2)C1.O=C(O)/C(O)=C(/O)C(=O)O` as the compound, how does the Ki [3] read?
**A.** The Ki was 0.31 nM.

**Q.** Which results are given for `Oc1ccc([C@H]2CN[C@@H]3CCc4cc(O)c(O)cc4[C@H]3C2)cc1` (racemic)?
**A.** Ratio Ki (Homo sapiens [4]): 10; Ki (D(3) dopamine receptor [1]): 50 nM; Ki (D(2) dopamine receptor): 490 nM; Ki (D(1A) dopamine receptor): 550 nM; Ki [2]: 14 nM; Ratio Ki (Sus scrofa): 34; Ki [3]: 490 nM

**Q.** Which results are given for `Oc1cccc([C@H]2CN[C@@H]3CCc4cc(O)c(O)cc4[C@H]3C2)c1` (racemic)?
**A.** Ki [2]: 29 nM; Ratio Ki (Sus scrofa): 20; Ki [3]: 580 nM

**Q.** What does the source list for `Cc1ccc([C@H]2CN[C@@H]3CCc4cc(O)c(O)cc4[C@H]3C2)cc1` (racemic)?
**A.** Ki [2]: 56 nM; Ratio Ki (Sus scrofa): 14; Ki [3]: 810 nM

**Q.** For `Oc1cc2c(cc1O)[C@H]1C[C@@H](c3ccc(C(F)(F)F)cc3)CN[C@@H]1CC2` (racemic), which Ki [2] is on record?
**A.** The Ki was 150 nM.

**Q.** What about the Ratio Ki (Sus scrofa) of the same compound?
**A.** The Ratio Ki was 16.

**Q.** What about the Ki [3] of the same compound?
**A.** The Ki was 2370 nM.

**Q.** For `Oc1cc2c(cc1O)[C@H]1C[C@@H](c3ccccc3)CN[C@@H]1CC2` (racemic), which Ki [2] is on record?
**A.** Its Ki is 30 nM.

**Q.** What about the Ratio Ki (Sus scrofa) of the same compound?
**A.** The Ratio Ki was 31.

**Q.** And the Ki [3]?
**A.** Its Ki is 930 nM.

**Q.** For `CCCN1C[C@H](c2ccc(O)cc2)C[C@@H]2c3cc(O)c(O)cc3CC[C@H]21` (relative stereo), which Ratio Ki (Homo sapiens [5]) is on record?
**A.** The Ratio Ki was 840.

**Q.** What about the Emax (D(3) dopamine receptor [6]) of the same compound?
**A.** Its Emax is 103%.

**Q.** And the Ratio Ki (Homo sapiens [4])?
**A.** Its Ratio Ki is 145.

**Q.** What about the Ki (D(1A) dopamine receptor) of the same compound?
**A.** The Ki was 921 nM.

**Q.** What about the Ki [2] of the same compound?
**A.** The Ki was 10 nM.

**Q.** What about the Ratio Ki (Sus scrofa) of the same compound?
**A.** Its Ratio Ki is 61.

**Q.** What about the Ki [3] of the same compound?
**A.** Its Ki is 630 nM.

**Q.** Which Ki [2] does the source give for `Oc1cc2c(cc1O)[C@H]1c3ccccc3CN[C@@H]1CC2` (relative stereo) [DIHYDREXIDINE] here?
**A.** Its Ki is 200 nM.
